Assays:
Cavia porcellus [1] = species on record: Cavia porcellus; test: Maximal follow rate showing the contractile frequencies of atria to electrical stimulation 10 min after incubation with right atria of guinea pig.; format: functional
Method in brief: (§1)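 Isolated right atria driven by electrical stimulation (Dawes' method). Maximal follow rate, the highest contractile frequency the atria follow, measured as an index of refractory period 10 min after incubation with compound.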

[2] = biological target: Adrenergic receptor beta (Cavia porcellus); test: Beta adrenergic receptor blocking activity measured by the inotropic effect was determined 1 hr after pretreament of the right atria in guinea pig
[3] = biological target: Adrenergic receptor beta (Cavia porcellus); test: Beta adrenergic receptor blocking activity measured by the chronotropic effect was determined 1 hr after pretreatment of the right atria in guinea pig
Canis familiaris [4] = species on record: Canis familiaris; test: Duration of ischemic arrhythmias in dogs determined in minutes.
Canis familiaris [5] = test: Effect on ischemic arrhythmias was studied in dogs. 3 mg/kg was injected intravenously and percent sinus beats after compound administration, was reported.; format: functional, Canis lupus familiaris; details: route intravenous
Method in brief: (§2)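 Conscious dogs with ischemic ventricular arrhythmias persisting for 24 h after a glass bead was inserted into a coronary artery. Compound was given iv or orally. Lead II ECG recorded continuously by telemetry. Percent sinus beats taken before and after dosing, plus duration of effect (min).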

Canis familiaris [6] = test: Effect on ischemic arrhythmias was studied in dogs. 3 mg/kg was injected intravenously and percent sinus beats before compound administration, was reported.; format: functional, Canis lupus familiaris; details: route intravenous; method in brief: as §2
Mus musculus [7] = test: Compound was evaluated for ventricular extrasystole activity, 3 min before aconitine infusion, at a dose of 3 mg/kg, intravenously administered in mice; S=significant antiarrhythmic effect; format: functional, organism-based; parameters: dose 3 mg/kg; details: Heart
Method in brief: (§3)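 Aconitine arrhythmia model in pentobarbital-anesthetized male mice (20-35 g). Test compound was given iv 3 min or po 30 min before continuous tail-vein infusion of aconitine (0.685 µg/min). Lead II ECG recorded; onset times of ventricular extrasystole (VES) and ventricular tachycardia (VT) were measured.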

Mus musculus [8] = test: Compound was evaluated for ventricular extrasystole, 30 min before aconitine infusion, at a dose of 30 mg/kg, perorally administered in mice; S=significant antiarrhythmic effect; format: functional, organism-based; parameters: dose 30 mg/kg; details: Heart; method in brief: as §3
Mus musculus [9] = test: Compound was evaluated for ventricular tachycardia activity in intravenously administered mice, 3 min before aconitine infusion, at a dose of 3 mg/kg; S=significant antiarrhythmic effect; format: functional, organism-based; parameters: dose 3 mg/kg; details: Heart; method in brief: as §3
[10] = Lethal dose in mice (LD50) (following i.v. dosing); details: mouse, in vivo, iv
Mus musculus [11] = test: Compound was evaluated for ventricular tachycardia activity in intravenously administered mice, 3 min before aconitine infusion, at a dose of 10 mg/kg; S=significant antiarrhythmic effect; format: functional, organism-based; parameters: dose 10 mg/kg; details: Heart; method in brief: as §3
Mus musculus [12] = test: Compound was evaluated for ventricular extrasystole activity, 3 min before aconitine infusion, at a dose of 10 mg/kg, intravenously administered in mice; S=significant antiarrhythmic effect; format: functional, organism-based; parameters: dose 10 mg/kg; details: Heart; method in brief: as §3
Cavia porcellus [13] = species on record: Cavia porcellus; test: Effect on maximal follow rate showing the contractile frequencies of atria to electrical stimulation 10 min after incubating compound with right atria of guinea pig; format: functional; method in brief: as §1
Mus musculus [14] = test: Compound was evaluated for ventricular tachycardia activity in perorally administered mice, 30 min before aconitine infusion, at a dose of 10 mg/kg; S=significant antiarrhythmic effect; format: functional, organism-based; parameters: dose 10 mg/kg; details: Heart; method in brief: as §3
Canis familiaris [15] = test: Effect on ischemic arrhythmias was studied in dogs, by glass bead method. 60 mg/kg was administered perorally and percent sinus beats after compound administration, was reported.; format: functional, Canis lupus familiaris; details: route oral
Method in brief: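 Conscious dogs; ventricular arrhythmias induced by inserting a glass bead into a coronary artery, with marked arrhythmias persisting for 24 h. Compound given orally. Lead II ECG recorded continuously by telemetry. Percent sinus beats measured before and after dosing, and duration of effect in min recorded.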

Canis familiaris [16] = test: Effect on ischemic arrhythmias was studied in dogs, by glass bead method. 60 mg/kg was administered perorally and percent sinus beats before compound administration, was reported.; format: functional, Canis lupus familiaris; details: route oral; method in brief: as §2
Mus musculus [17] = test: Compound was evaluated for ventricular tachycardia activity in perorally administered mice, 30 min before aconitine infusion, at a dose of 30 mg/kg; S=significant antiarrhythmic effect; format: functional, organism-based; parameters: dose 30 mg/kg; details: Heart; method in brief: as §3
Mus musculus [18] = test: Compound was evaluated for ventricular extrasystole, 30 min before aconitine infusion, at a dose of 10 mg/kg, perorally administered in mice; S=significant antiarrhythmic effect; format: functional, organism-based; parameters: dose 10 mg/kg; details: Heart; method in brief: as §3

Compound	pA2 [2]	pA2 [3]	Decrease (Cavia porcellus [1]) [%]	also measured
C=C(c1cc(C)cc(C)c1OCC(O)CNC(C)C)n1ccnc1 (stereo not drawn)	6.31	5.55	25.9	–
C=C(c1cc(Cl)ccc1OCC(O)CNC(C)C)n1ccnc1 (stereo not drawn)	6.41	6.3	27.1	–
C=C(c1cc(Cl)cc(Cl)c1OCC(O)CNC(C)(C)C)n1ccnc1 (stereo not drawn)	6.51	6.3	27.1	–
C=C(c1c(C)ccc(C)c1OCC(O)CNC(C)C)n1ccnc1 (stereo not drawn)	6.43	6.23	35.7	Activity (Mus musculus [7]): Anti-arrhythmic; Activity (Mus musculus [9]): Anti-arrhythmic; LD50 [10]: 30.7 mg/kg
C=C(c1c(Cl)cc(Cl)cc1OCC(O)CNC(C)C)n1ccnc1 (stereo not drawn)	6.27	6.44	19.6	–
C=C(c1cccc(OC)c1OCC(O)CNC(C)C)n1ccnc1 (stereo not drawn)	6.99	6.64	29	–
C=C(c1cccc(Cl)c1OCC(O)CNC(C)C)n1ccnc1 (stereo not drawn)	5.63	5.66	28.2	–
C=C(c1cc(Cl)cc(C)c1OCC(O)CNC(C)(C)C)n1ccnc1 (stereo not drawn)	5.04	5.49	27.3	–
C=C(c1ccccc1OCC(O)CN(C)C)n1ccnc1 (stereo not drawn)	6.12	5.41	30.7	Activity (Mus musculus [11]): Anti-arrhythmic; Activity (Mus musculus [12]): Anti-arrhythmic; LD50 [10]: 45.4 mg/kg
C=C(c1cc(Cl)cc(C)c1OCC(O)CNC(C)C)n1ccnc1 (stereo not drawn)	5.93	5.22	37.9	Activity (Mus musculus [7]): Anti-arrhythmic; Activity (Mus musculus [9]): Anti-arrhythmic; LD50 [10]: 48.8 mg/kg
C=C(c1c(Cl)ccc(Cl)c1OC[C@H](O)CNC(C)C)n1ccnc1.Cl	5.19	4.46	–	Decrease (Cavia porcellus [13]): 39.5%; Activity (Mus musculus [7]): Anti-arrhythmic; Activity (Mus musculus [9]): Anti-arrhythmic; Activity (Mus musculus [14]): Anti-arrhythmic
C=C(c1cc(C)cc(C)c1OCC(O)CNC(C)(C)C)n1ccnc1 (stereo not drawn)	6.58	5.55	31.8	Activity (Mus musculus [7]): Anti-arrhythmic; Activity (Mus musculus [9]): Anti-arrhythmic; LD50 [10]: 15.9 mg/kg
C=C(c1cc(Cl)c(Cl)cc1OCC(O)CNC(C)C)n1ccnc1 (stereo not drawn)	6.23	6.64	23.8	–
C=C(c1ccccc1OCC(O)CN1CCCC1)n1ccnc1 (stereo not drawn)	6.15	6.13	16.7	–
C=C(c1cc(Cl)ccc1OCC(O)CNC(C)C)n1cccn1 (stereo not drawn)	6.74	6.76	14.3	–
CC(C)NCC(O)COc1ccccc1C(C)n1ccnc1 (stereo not drawn)	6.83	6.9	15.6	–
CC(C)NCC(O)COc1cccc2ccccc12 (stereo not drawn) [PROPRANOLOL]	–	–	–	Sinus beats (Canis familiaris [15]): 51.6%; Decrease (Cavia porcellus [13]): 33.5%; Activity (Mus musculus [8]): Anti-arrhythmic; Activity (Mus musculus [11]): Anti-arrhythmic; Activity (Mus musculus [12]): Anti-arrhythmic; Sinus beats (Canis familiaris [16]): 12%
C=C(c1cccc(C)c1OCC(O)CNC(C)(C)C)n1ccnc1 (stereo not drawn)	5.62	5.81	46.6	Activity (Mus musculus [7]): Anti-arrhythmic; Activity (Mus musculus [8]): Anti-arrhythmic; Activity (Mus musculus [9]): Anti-arrhythmic; Activity (Mus musculus [17]): Anti-arrhythmic; LD50 [10]: 23.1 mg/kg
C=C(c1cc(Cl)cc(Cl)c1OCC(O)CNC(C)C)n1ccnc1 (stereo not drawn)	6.64	6.5	27.5	–
CC(C)NCC(O)COc1ccccc1Cn1ccnc1 (stereo not drawn)	6.66	6.69	14.2	–
CC(C)NCC(O)COc1ccccc1Cn1cccn1 (stereo not drawn)	7.54	7.42	28.7	–
C=C(c1c(Cl)ccc(Cl)c1OC[C@@H](O)CNC(C)C)n1ccnc1.Cl	5.05	5.08	–	Decrease (Cavia porcellus [13]): 40.3%; Activity (Mus musculus [18]): Anti-arrhythmic; Activity (Mus musculus [9]): Anti-arrhythmic; Activity (Mus musculus [14]): Anti-arrhythmic; Activity (Mus musculus [12]): Anti-arrhythmic
CC(C)=C(c1cc(Cl)ccc1OCC(O)CNC(C)C)n1ccnc1 (stereo not drawn)	5.19	4.9	21.6	–
C=C(c1ccc(Cl)cc1OCC(O)CNC)n1ccnc1 (stereo not drawn)	6.21	6.19	17.8	–
C=C(c1ccc(Cl)cc1OCC(O)CNC(C)C)n1ccnc1 (stereo not drawn)	5.95	5.86	26.3	–
C=C(c1cccc(OC)c1OCC(O)CNC(C)(C)C)n1cnc2ccccc21 (stereo not drawn)	7.03	7.03	39.2	Activity (Mus musculus [7]): Anti-arrhythmic; Activity (Mus musculus [9]): Anti-arrhythmic; LD50 [10]: 19.8 mg/kg
C=C(c1c(C)c(C)cc(Cl)c1OCC(O)CNC(C)(C)C)n1ccnc1 (stereo not drawn)	6.21	6.18	31.9	Activity (Mus musculus [7]): Anti-arrhythmic; Activity (Mus musculus [9]): Anti-arrhythmic; LD50 [10]: 18.8 mg/kg

More lines, main results first:

pA2 [2]	pA2 [3]	Compound	Decrease (Cavia porcellus [1]) [%]	also measured
5.41	5.27	C=C(c1c(Cl)ccc(Cl)c1OCC(O)CNC(C)(C)C)n1ccnc1 (stereo not drawn)	26.3	–
6.33	6.12	C=C(c1ccccc1OCC(O)CNC(C)C)n1cncn1 (stereo not drawn)	–	Duration (Canis familiaris [4]): 15 min; Sinus beats (Canis familiaris [5]): 28.3%; Sinus beats (Canis familiaris [6]): 9.8%; Activity (Mus musculus [7]): Anti-arrhythmic; Activity (Mus musculus [8]): Anti-arrhythmic; Activity (Mus musculus [9]): Anti-arrhythmic
6.17	5.8	C=C(c1ccccc1OCC(O)CNC(C)C)n1c(C)cnc1CC (stereo not drawn)	9.1	–
7.16	7.19	C=C(c1ccccc1OCC(O)CNC(C)C)n1cnc(C)c1 (stereo not drawn)	–	Activity (Mus musculus [9]): Anti-arrhythmic
6.89	6.89	C=C(c1ccccc1OCC(O)CNC(C)C)n1ccnc1 (stereo not drawn)	27.1	–
7.08	7.29	C=C(c1ccccc1OCC(O)CNC(C)(C)C)n1cnc2ccccc21 (stereo not drawn)	–	Activity (Mus musculus [7]): Anti-arrhythmic; Activity (Mus musculus [9]): Anti-arrhythmic
7.75	7.44	C=C(c1ccccc1OCC(O)CNC(C)C)n1cccn1 (stereo not drawn)	21.6	–
6.19	6.2	C=C(c1ccccc1OCC(O)CNC(C)C)n1ccc(=O)cc1 (stereo not drawn)	13	–
6.24	6.24	C=C(c1ccccc1OCC(O)CNC(C)C)n1ccnc1C (stereo not drawn)	15	–
6.47	6.36	C=C(c1c(C)ccc(C)c1OCC(O)CNC(C)(C)C)n1ccnc1 (stereo not drawn)	17.1	–
6.46	6.67	C=C(c1ccccc1OCC(O)CNC(C)C)n1cnc2ccccc21 (stereo not drawn)	16.8	–
6.97	6.97	C=C(c1ccccc1OCC(O)CNC(C)(C)C)n1ccnc1C (stereo not drawn)	27.1	–
6.41	6.26	C=C(c1cccc(OC)c1OCC(O)CNC(C)C)n1cnc2ccccc21 (stereo not drawn)	22.3	–
8.01	7.69	C=C(c1ccccc1OCC(O)CNC(C)(C)C)n1ccnc1 (stereo not drawn)	14.1	–
6.76	6.52	C/C=C(\c1ccccc1OCC(O)CNC(C)C)n1ccnc1 (stereo not drawn)	18.6	–
6.37	6.15	C=C(c1ccccc1OCC(O)CNC(C)C)n1cnc(C(=O)OCC)c1C (stereo not drawn)	–	–
7.3	7.19	C/C=C(\c1ccccc1OCC(O)CNC(C)(C)C)n1ccnc1 (stereo not drawn)	14.5	–
8.01	8.1	C=C(c1ccccc1OCC(O)CNC(C)(C)C)n1cccn1 (stereo not drawn)	–	Activity (Mus musculus [11]): Anti-arrhythmic
